# According to PubChem BioAssay AID602216 (Southern Research Specialized Biocontainment Screening …, 2012):
# Records with an inconclusive call do not appear. Activity calls are given as the source filed them.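 The calls were made as follows: active = inhibition of 30% or more at any tested concentration; inactive = the rest, inconclusive results apart.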
# Biological target: M17 leucyl aminopeptidase (Plasmodium falciparum 3D7)
# Experiment: PfM17LAP leucine aminopeptidase inhibitors, dose response, biochemical, QFRET, set 2 (AID 602216)
# Details: recombinant PfM17LAP, H-Leu-NHMec fluorogenic cleavage
# Method in brief: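 Assay system: Recombinant P. falciparum M17 leucine aminopeptidase | Detection: Fluorescence from released NHMec leaving group | Incubation: 90 min reaction | Evaluation: IC50 from four-parameter logistic fit, limits fixed 0–100% inhibition | Reagent: H-Leu-NHMec substrate, 0.1 mM | Controls: Full reaction and no-enzyme wells | Medium: pH 7.5 buffer containing CoCl2 | Compound: Series from 100 to 0.2 µM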
row,Compound,IC50 [nM]
1,CC(C)COc1ccc(CC(=O)NO)cc1,950
2,O=C(Cc1ccc(OCc2ccccc2)cc1)NO,630
3,CCCCOc1ccc(CC(=O)N(C)O)cc1,18000
4,CCOc1ccc(CC(=O)NO)cc1,740
5,CCCCOc1ccc(C(=O)NO)cc1,3300
6,O=C(NO)c1cccc2ccccc12,9080
7,CCCCCCCCCC(=O)NO,1920
8,Cc1ccc(CC(=O)NO)cc1,980
9,CN(O)C(=O)Cc1ccc(OCc2ccccc2)cc1,20600
10,COc1ccc(CC(=O)NO)cc1,540
11,O=C(Cc1ccc(Oc2ccccc2)cc1)NO,410
12,CCCCc1ccc(CC(=O)NO)cc1,380
13,CC(C)(C(=O)NO)c1ccccc1,60300
14,CCCCOc1ccc(CC(=O)NO)cc1,410
15,CCCCOc1ccc(CNc2c(N(C)O)c(=O)c2=O)cc1,33200
16,COc1ccc(CCCC(=O)NO)cc1,2850
17,O=C(Cc1ccc2c(c1)CCCC2)NO,180
18,CCCCOc1ccc(CCC(=O)NO)cc1,2300

# Same assay, conditions: recombinant PfM17LAP, H-Leu-NHMec fluorogenic cleavage; at 1.56 µM (top of the series)
row,Compound,inhibition
1,COC(=O)Cc1ccc(OCCN(C)C)cc1,inactive

# Same assay, conditions: recombinant PfM17LAP, H-Leu-NHMec fluorogenic cleavage; at 100 µM (top of the series)
row,Compound,inhibition
1,COC(=O)Cc1ccc(OCC(C)C)cc1,inactive
2,CCCOc1ccc(CC(=O)OC)cc1,inactive
3,CCC(C)Oc1ccc(CC(=O)OC)cc1 (stereo not drawn),inactive
4,CCCCOc1ccc(CC(=O)O)cc1,inactive
